The values that follow come from ChEMBL document CHEMBL4041521, “3-Aroylindoles display antitumor activity in vitro and in vivo: Effects of N1-substituents on biological activity” (Eur J Med Chem, 2017).

Activity calls are given as the source filed them. The calls are words filed in the database; no cut-off is given here.

The species named for series [1] is Homo sapiens. Description: Inhibition of HDAC in human PC3 cells assessed as increase in alpha-tubulin acetylation by Western blot analysis. It is filed as cell-based. The method in brief:
(§1)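 PC3 prostate cancer cells treated, then lysed in 20 mM Tris-HCl pH 7.5 with 150 mM NaCl, EDTA/EGTA, phosphatase and protease inhibitors, 0.1% Triton X-100. Lysates spun 13,000 rpm for 30 min, then immunoblotted for acetylated α-tubulin and acetylated histone H3.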
(In general: A western blot detects proteins with antibodies after separation by electrophoresis.)

Series [2] is filed under the species Homo sapiens. Description: Inhibition of tubulin polymerization in human PC3 cells assessed as […] in MPM2 expression at 0.01 to 10 uM by Western blot analysis. The class given is cell-based.
In the next series the target is Histone deacetylase 1 (Homo sapiens, UniProt Q13547). Description: Inhibition of recombinant human HDAC1 using fluorogenic substrate by fluorescence assay.
The species entered for series [3] is Homo sapiens. Description: Inhibition of HDAC in human PC3 cells assessed as increase in histone-H3 acetylation by Western blot analysis. It is filed as cell-based. The method in brief:
as §1

In the next series the test system is PC-3. Description: Antiproliferative activity against human PC3 cells measured after 48 hrs by sulforhodamine-B assay. It is filed as functional, cell-based. The note with it: PC-3, 48 h. For orientation: In SRB staining, fixed cells bind dye roughly in proportion to their protein.
For series [4], the species on record is Sus scrofa. Description: Inhibition of purified porcine tubulin polymerization at 10 uM measured every 1 min for 30 mins.
Another series concerns the target Histone deacetylase 2 (Homo sapiens, UniProt Q92769). Briefly: Inhibition of recombinant human HDAC2 using fluorogenic substrate by fluorescence assay.
A further series deals with A549. Description: Antiproliferative activity against human A549 cells measured after 48 hrs by sulforhodamine-B assay. It is filed as functional, cell-based. The note with it: A549, 48 h.
The test system of a further series is HCT-116. Briefly: Antiproliferative activity against human HCT116 cells measured after 48 hrs by sulforhodamine-B assay. The class given is functional, cell-based. Particulars: HCT-116, 48 h.
A short description of series [5]: Inhibition of HDAC activity in human HeLa cell nuclear extract using fluorometric substrate measured after 30 mins by fluorescence assay. It is filed as cell-based.
Series [6] deals with T1, Protein deacetylase HDAC6 (Homo sapiens, UniProt Q9UBN7).
T1 sequence (Q9UBN7 whole entry): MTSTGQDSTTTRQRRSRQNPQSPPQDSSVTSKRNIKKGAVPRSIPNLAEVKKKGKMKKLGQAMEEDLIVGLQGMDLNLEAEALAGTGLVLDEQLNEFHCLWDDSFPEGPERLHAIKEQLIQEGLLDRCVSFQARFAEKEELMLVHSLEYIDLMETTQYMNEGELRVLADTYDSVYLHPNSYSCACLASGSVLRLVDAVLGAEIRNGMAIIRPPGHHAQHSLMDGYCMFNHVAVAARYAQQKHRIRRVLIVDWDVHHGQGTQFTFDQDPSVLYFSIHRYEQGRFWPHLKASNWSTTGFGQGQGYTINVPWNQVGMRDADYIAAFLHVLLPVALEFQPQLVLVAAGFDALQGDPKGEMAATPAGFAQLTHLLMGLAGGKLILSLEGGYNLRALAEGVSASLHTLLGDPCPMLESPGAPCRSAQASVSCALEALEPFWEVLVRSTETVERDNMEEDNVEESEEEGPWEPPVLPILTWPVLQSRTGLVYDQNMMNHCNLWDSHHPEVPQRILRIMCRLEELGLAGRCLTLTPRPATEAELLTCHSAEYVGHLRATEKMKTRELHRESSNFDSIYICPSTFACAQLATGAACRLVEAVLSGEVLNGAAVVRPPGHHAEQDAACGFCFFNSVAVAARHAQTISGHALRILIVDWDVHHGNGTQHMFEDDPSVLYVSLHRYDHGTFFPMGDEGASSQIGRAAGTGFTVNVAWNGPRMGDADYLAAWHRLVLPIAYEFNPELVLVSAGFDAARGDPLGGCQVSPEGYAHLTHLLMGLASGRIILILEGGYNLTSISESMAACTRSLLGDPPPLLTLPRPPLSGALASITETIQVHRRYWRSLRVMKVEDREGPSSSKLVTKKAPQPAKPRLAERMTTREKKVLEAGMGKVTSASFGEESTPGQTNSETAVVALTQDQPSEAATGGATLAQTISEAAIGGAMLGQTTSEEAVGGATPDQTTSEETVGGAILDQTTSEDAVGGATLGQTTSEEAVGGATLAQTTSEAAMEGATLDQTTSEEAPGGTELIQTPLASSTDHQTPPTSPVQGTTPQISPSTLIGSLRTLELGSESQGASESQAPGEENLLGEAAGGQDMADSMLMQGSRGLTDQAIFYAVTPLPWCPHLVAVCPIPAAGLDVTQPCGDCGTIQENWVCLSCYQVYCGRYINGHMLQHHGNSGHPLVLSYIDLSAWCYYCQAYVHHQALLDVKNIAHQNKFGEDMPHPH
Briefly: Inhibition of recombinant human HDAC6 using fluorogenic substrate by fluorescence assay.

The species named for series [7] is Homo sapiens. Description: Inhibition of HDAC in human PC3 cells assessed as increase in histone-H3 acetylation at 0.01 to 10 uM by Western blot analysis. It is filed as cell-based. The method in brief: as §1
For series [8], the species on record is Homo sapiens. Description: Selectivity ratio of IC50 for recombinant human HDAC8 to IC50 for recombinant human HDAC6.
Another series deals with Mus musculus. Briefly: Toxicity in human RPMI8226 cells xenografted in athymic mouse assessed as mortality at 1 mg/kg, ip administered once in a week. Particulars: in vivo. It is filed as organism-based. The gist of the method:
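RPMI-8226 xenograft nude mice given bortezomib 1 mg/kg i.p. once a week as reference treatment; animal deaths recorded.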

For series [9], the species on record is Sus scrofa. Description: Inhibition of purified porcine tubulin polymerization measured every 1 min for 30 mins.
The species named for series [10] is Sus scrofa. Briefly: Inhibition of purified porcine tubulin polymerization at 1 to 10 uM measured every 1 min for 30 mins.

Histone deacetylase 1, sequence (Q13547 whole entry): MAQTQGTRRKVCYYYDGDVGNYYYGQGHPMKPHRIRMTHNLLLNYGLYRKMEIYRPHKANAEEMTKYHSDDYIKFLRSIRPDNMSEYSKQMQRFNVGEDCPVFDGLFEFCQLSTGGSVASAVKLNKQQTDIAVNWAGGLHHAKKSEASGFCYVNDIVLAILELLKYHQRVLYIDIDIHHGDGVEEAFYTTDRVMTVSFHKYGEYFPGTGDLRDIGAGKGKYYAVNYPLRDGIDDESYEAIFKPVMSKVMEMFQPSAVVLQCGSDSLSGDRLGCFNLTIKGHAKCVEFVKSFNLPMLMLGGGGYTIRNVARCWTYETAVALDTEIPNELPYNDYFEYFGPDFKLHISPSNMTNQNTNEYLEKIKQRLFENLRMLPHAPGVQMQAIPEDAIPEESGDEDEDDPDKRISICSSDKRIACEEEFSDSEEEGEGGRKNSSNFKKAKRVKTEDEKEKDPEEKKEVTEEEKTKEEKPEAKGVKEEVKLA
Histone deacetylase 2, sequence (Q92769 whole entry): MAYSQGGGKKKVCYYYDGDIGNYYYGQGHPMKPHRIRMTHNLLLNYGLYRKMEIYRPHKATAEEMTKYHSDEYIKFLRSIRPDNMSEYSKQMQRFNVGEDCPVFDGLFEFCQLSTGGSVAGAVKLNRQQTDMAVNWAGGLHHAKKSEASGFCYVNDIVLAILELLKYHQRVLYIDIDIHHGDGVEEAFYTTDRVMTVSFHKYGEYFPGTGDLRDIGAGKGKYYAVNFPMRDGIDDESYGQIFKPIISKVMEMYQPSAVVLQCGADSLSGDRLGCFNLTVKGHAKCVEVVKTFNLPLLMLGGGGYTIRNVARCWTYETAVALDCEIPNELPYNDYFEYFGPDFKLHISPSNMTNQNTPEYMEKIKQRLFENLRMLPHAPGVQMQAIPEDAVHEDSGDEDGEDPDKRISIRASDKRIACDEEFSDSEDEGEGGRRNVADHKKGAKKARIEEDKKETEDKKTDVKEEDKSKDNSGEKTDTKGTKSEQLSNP

As usually defined, the IC50 is the concentration that inhibits the measured activity by half. As to `COc1ccc(C(=O)c2cn(Cc3ccc(C(=O)NO)cc3)c3cc(OC)ccc23)cc1`, in the series filed under Homo sapiens [1], the alpha-tubulin acetylation increase entry is “Dose-dependent effect”. The inhibition result in the series filed under Homo sapiens [2] and in the series listed under Sus scrofa [4] was “inactive” in each case. For the same compound, the IC50 on Histone deacetylase 1 came out at 158 nM; in the series with PC-3 it was 1840 nM; at Histone deacetylase 2 it was 209 nM; in the series with A549, 940 nM; with HCT-116, 1900 nM; in series [5], 145 nM. Further, the IC50 in [6] stood at 108 nM. The inhibition result in the series listed under Homo sapiens [3] is “Dose-dependent effect”.

For `COc1cc(C(=O)c2cn(Cc3ccc(/C=C/C(=O)NO)cc3)c3ccccc23)cc(OC)c1OC`, the alpha-tubulin acetylation increase entry in the series filed under Homo sapiens [1] was “Dose-dependent effect”. Besides, the inhibition entry in the series listed under Homo sapiens [2] and in the series listed under Sus scrofa [4] was “inactive” throughout. The IC50 worked out at 141 nM on Histone deacetylase 1; 2600 nM with PC-3; 386 nM on Histone deacetylase 2; 1900 nM with A549; 5500 nM in the series on HCT-116; 178 nM in series [5]. Further, the IC50 in series [6] turned out to be 138 nM. Moreover, the inhibition result in the series filed under Homo sapiens [3] was “Dose-dependent effect”.

Consider `COc1cc(C(=O)c2cn(S(=O)(=O)c3cccc(/C=C/C(=O)NO)c3)c3ccccc23)cc(OC)c1OC`, for which the inhibition entry in the series filed under Homo sapiens [7], in the series filed under Homo sapiens [2] and in the series filed under Sus scrofa [4] was “inactive” throughout. Further, the concentration for half-maximal inhibition (IC50) on Histone deacetylase 1 stood at 139 nM; in the series on PC-3 it was 5770 nM; at Histone deacetylase 2, 2320 nM; in the series on A549 it was 4590 nM; in the series with HCT-116, 6680 nM; in series [5], 172 nM. The IC50 in series [6] was found to be 792 nM.

As for `CN1CCc2c(c3ccccc3n2Cc2ccc(C(=O)NO)cc2)C1`, the Ratio IC50 in the series listed under Homo sapiens [8] is 14.

`CC(C)C[C@H](NC(=O)[C@H](Cc1ccccc1)NC(=O)c1cnccn1)B(O)O` [BORTEZOMIB]: in the series with Mus musculus, the Activity result was “Toxic”.

Regarding `COc1ccc2c(C(=O)c3cc(OC)c(OC)c(OC)c3)cn(Cc3ccc(/C=C/C(=O)NO)cc3)c2c1`, in the series listed under Homo sapiens [1], the alpha-tubulin acetylation increase result was “Dose-dependent effect”. Moreover, the IC50 on Histone deacetylase 1 was found to be 130 nM; in the series with PC-3, 666 nM; at Histone deacetylase 2, 288 nM; in the series with A549, 678 nM; in the series with HCT-116, 1670 nM; in [5], 147 nM. Also, the IC50 in series [6] amounted to 70.5 nM. In addition, the inhibition entry in the series listed under Homo sapiens [3] and in the series filed under Sus scrofa [9] was “Dose-dependent effect” throughout.

On to `COc1ccc2c(C(=O)c3cc(OC)c(OC)c(OC)c3)cn(Cc3ccc(C(=O)Nc4ccccc4N)cc3)c2c1`, for which the inhibition result in the series filed under Sus scrofa [9] is “Dose-dependent effect”. Also, the IC50 is 157 nM with PC-3, 208 nM in the series on A549, 231 nM in the series on HCT-116 and > 10000 nM in series [5].

`COc1ccc2c(C(=O)c3cc(OC)c(OC)c(OC)c3)cn(S(=O)(=O)c3ccc(/C=C/C(=O)NO)cc3)c2c1`: the IC50 was > 10000 nM on Histone deacetylase 1; 66.7 nM in the series on PC-3; > 10000 nM at Histone deacetylase 2; 120 nM in the series on A549; 70.3 nM in the series with HCT-116; > 10000 nM in series [5]. For the same compound, the IC50 in [6] was > 10000 nM. For the same compound, the inhibition entry in the series filed under Sus scrofa [10] was “Active”.
